The values that follow come from ChEMBL document CHEMBL1135407, “Structure-based design of a parallel synthetic array directed toward the discovery of irreversible inhibitors of human rhinovirus 3C protease” (J Med Chem, 2002).

The test system of one assay is HeLa. The assay can be described thus: 50% cytotoxic concentration required to inhibit HRV-14 infected H1HeLa cells. In kind it is functional. As to conditions: Homo sapiens.
Assay [1] deals with T1, Human rhinovirus A protease (Human rhinovirus sp., UniProt Q4U254).
T1 sequence (Q4U254 whole entry): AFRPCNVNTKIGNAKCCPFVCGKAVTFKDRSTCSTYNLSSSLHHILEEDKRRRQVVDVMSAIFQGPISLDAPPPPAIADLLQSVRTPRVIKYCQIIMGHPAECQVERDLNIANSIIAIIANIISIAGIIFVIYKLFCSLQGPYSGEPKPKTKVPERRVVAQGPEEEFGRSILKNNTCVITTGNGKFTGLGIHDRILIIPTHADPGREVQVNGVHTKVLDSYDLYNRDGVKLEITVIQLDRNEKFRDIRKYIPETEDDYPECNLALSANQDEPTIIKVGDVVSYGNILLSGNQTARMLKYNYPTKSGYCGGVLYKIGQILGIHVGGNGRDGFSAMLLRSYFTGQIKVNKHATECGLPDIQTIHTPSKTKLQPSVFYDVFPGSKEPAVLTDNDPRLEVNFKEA
In words: 50% effective concentration required to inhibit Human Rhinovirus 10 Protease 3C.

Assay [2] concerns the target T1, Human rhinovirus A protease. The assay can be described thus: Inhibition of Human Rhinovirus 14 (HRV14) Protease 3C.
Assay [3] deals with T2, Human rhinovirus A protease (Human rhinovirus sp.) (UniProt Q4U254).
T2 sequence (whole entry): T1 sequence (Q4U254 whole entry)
The assay can be described thus: Rate of inactivation of Human Rhinovirus 14 (HRV14) Protease 3C. The method in brief: (§1)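 Irreversible (Michael acceptor) inactivation of HRV-14 3C protease, reported as a second-order rate of inactivation in M^-1 sec^-1.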

The target of assay [4] is T2, Human rhinovirus A protease (Human rhinovirus sp.). In words: Ability to inactivate Human Rhinovirus 2 Protease 3C.
Assay [5] has as its target T1, Human rhinovirus A protease. In words: 50% effective concentration required to inhibit Human Rhinovirus 2 Protease 3C.
For assay [6] the target is unchanged. In words: 50% effective concentration required to inhibit Human Rhinovirus 89 Protease 3C.
Assay [7] addresses T2, Human rhinovirus A protease (Human rhinovirus sp.). The assay can be described thus: Ability to inactivate Human Rhinovirus 16 Protease 3C.
Assay [8] has as its target T1, Human rhinovirus A protease. The assay can be described thus: 50% effective concentration required to inhibit Human Rhinovirus 16 Protease 3C.
Assay [9] has as its target T2, Human rhinovirus A protease (Human rhinovirus sp.). The assay can be described thus: Ability to inactivate Human Rhinovirus 89 Protease 3C.
For assay [10], the target named is T1, Human rhinovirus A protease. In words: 50% effective concentration required to inhibit Human Rhinovirus 1A Protease 3C.
The target of assay [11] is T2, Human rhinovirus A protease (Human rhinovirus sp.). In words: Evaluated for the rate of inactivation of Human Rhinovirus 14 (HRV14) Protease 3C. The method in brief: as §1

A value given as a limit tells only on which side of the number the result lay.

In general, CC50 refers to the concentration at which the toxic effect on the cells reaches its halfway point. Lower therefore signals harm at low concentration. What is called EC50 is the concentration at which the effect is half-maximal. Lower therefore signals an effect from little substance.

For `CCOC(=O)/C=C/[C@H](C[C@@H]1CCNC1=O)NC(=O)C1=Cc2cc(Br)ccc2OC1`, the CC50 in the assay on HeLa was > 100 µM. For the same compound, the EC50 in assay [1] turned out to be 0.55 µM; in assay [2], 0.18 µM. For the same compound, the K obs / 1 in assay [3] was 25000 M⁻¹ s⁻¹; in assay [4] it was 372 M⁻¹ s⁻¹.
Take `CCOC(=O)/C=C/[C@H](C[C@@H]1CCNC1=O)NC(=O)/C=C/c1cc(Br)ccc1Br`: the K obs / 1 in assay [3] worked out at 6850 M⁻¹ s⁻¹.
Regarding `CCOC(=O)/C=C/[C@H](CCC(N)=O)NC(=O)C(Cc1ccccc1)NC(=O)[C@H](CC(C)C)NC(=O)OCc1ccccc1` (stereo partly specified), the EC50 in [5] stood at 1.6 µM; in assay [6], 6.3 µM; in assay [1], 0.6 µM; in [2], 0.54 µM; in [8], 2.3 µM. The CC50 in the assay with HeLa is > 100 µM. Also, the K obs / 1 in assay [7] worked out at 6530 M⁻¹ s⁻¹; in assay [3] it was 25000 M⁻¹ s⁻¹; in assay [4], 2000 M⁻¹ s⁻¹; in assay [9], 3440 M⁻¹ s⁻¹.
As for `CCOC(=O)/C=C/[C@H](C[C@@H]1CCNC1=O)NC(=O)C1=Cc2cc(Cl)ccc2OC1`, the EC50 worked out at 0.65 µM in assay [5], 0.46 µM in assay [1], 0.16 µM in assay [2] and 5.1 µM in assay [10]. In addition, the cytotoxic concentration (CC50) in the assay with HeLa is > 100 µM. The K obs / 1 was 2200 M⁻¹ s⁻¹ in assay [7], 19700 M⁻¹ s⁻¹ in [3] and 385 M⁻¹ s⁻¹ in [4].
`CCOC(=O)/C=C/[C@H](C[C@@H]1CCNC1=O)NC(=O)c1cc(-c2ccccc2)oc1C`: the CC50 in the assay on HeLa was > 100 µM. The same compound displayed an EC50 in assay [2] of 1.94 µM. Also, the K obs / 1 in assay [3] was determined as 4740 M⁻¹ s⁻¹.
Regarding `CCOC(=O)/C=C/[C@H](C[C@@H]1CCNC1=O)NC(=O)C1=Cc2ccccc2OC1`, the CC50 in the assay with HeLa was > 100 µM. For the same compound, the EC50 in assay [2] amounted to 1.19 µM. In addition, the K obs / 1 in assay [3] was determined as 886 M⁻¹ s⁻¹.
On the same counts, the results for `CCOC(=O)/C=C/[C@H](C[C@@H]1CCNC1=O)NC(=O)/C=C/c1ccc(F)c(Br)c1` are > 100 µM, 0.63 µM and 2860 M⁻¹ s⁻¹.
As to `CCOC(=O)/C=C/[C@H](C[C@@H]1CCNC1=O)NC(=O)/C=C/c1cccc(Br)c1`, the CC50 in the assay with HeLa was > 10 µM. This compound also gave an EC50 in assay [2] of 1.4 µM. In addition, the K obs / 1 in assay [11] was found to be 2560 M⁻¹ s⁻¹.
Take `CCOC(=O)/C=C/[C@H](C[C@@H]1CCNC1=O)NC(=O)c1ccc2ccc(Br)cc2c1`: the CC50 in the assay on HeLa was > 50 µM. Also, the EC50 in assay [2] was found to be 0.18 µM. Also, the K obs / 1 in assay [3] was found to be 31400 M⁻¹ s⁻¹.
On the same counts, the results for `CCOC(=O)/C=C/[C@H](C[C@@H]1CCNC1=O)NC(=O)c1ccc2cc(C)ccc2c1` are > 100 µM, 0.88 µM and 5000 M⁻¹ s⁻¹.
On the same counts, the results for `CCOC(=O)/C=C/[C@H](C[C@@H]1CCNC1=O)NC(=O)/C=C/c1ccc(C)c(Br)c1` are > 10 µM, 1.29 µM and 4080 M⁻¹ s⁻¹.
On the same counts, the results for `CCOC(=O)/C=C/[C@H](C[C@@H]1CCNC1=O)NC(=O)/C=C/c1ccc2c(c1)OCO2` are > 10 µM, 1.81 µM and 1960 M⁻¹ s⁻¹.
For `CCOC(=O)/C=C/[C@H](C[C@@H]1CCNC1=O)NC(=O)/C=C/c1cc2c(cc1Br)OCO2`, the CC50 in the assay with HeLa was > 100 µM. This compound also registered an EC50 in [2] of 0.49 µM. This compound also returned a K obs / 1 in assay [3] of 14400 M⁻¹ s⁻¹.
For the compound `CCOC(=O)/C=C/[C@H](C[C@@H]1CCNC1=O)NC(=O)c1ccc2ccccc2c1`, the half-maximal effective concentration (EC50) is 1.4 µM in assay [5] and 0.15 µM in [2]. The cytotoxic concentration (CC50) with HeLa is > 100 µM. For the same compound, the K obs / 1 came to 1090 M⁻¹ s⁻¹ in assay [3] and 110 M⁻¹ s⁻¹ in assay [4].
